# Measurements as given in ChEMBL document CHEMBL1157852, “Modulation of doxorubicin activity in cancer cells by conjugation with fatty acyl and terpenyl hydrazones” (Eur J Med Chem, 2010).
# The source made the active and inactive calls. The rule behind the calls is not given here.
# Assays:
# [1] = Cytotoxicity against human 518A2 cells after 24 hrs by MTT assay; format: functional, cell-based; settings: 518A2, 24 h
# Method in brief: (§1)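 MTT assay. Cells seeded and cultured 24 h, then exposed to compound for 24, 48 or 72 h. MTT added to a final 0.05% (HL-60, 518A2) or 0.1% (KB-V1, MCF-7) for 2 h. Formazan dissolved in 10% SDS/DMSO with 0.6% acetic acid; absorbance read at 570 nm against 630 nm background. Viability taken relative to untreated controls (100%). IC50 from concentration-response curves, mean ± SD of four independent experiments.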
# [2] = Cytotoxicity against human 518A2 cells after 48 hrs by MTT assay; format: functional, cell-based; settings: 518A2, 48 h; method in brief: as §1
# [3] = Cytotoxicity against human 518A2 cells after 72 hrs by MTT assay; format: functional, cell-based; settings: 518A2, 72 h; method in brief: as §1
# HL-60 [4] = test: Cytotoxicity against human HL60 cells after 24 hrs by MTT assay; format: functional, cell-based; settings: HL-60, 24 h; method in brief: as §1
# HL-60 [5] = test: Cytotoxicity against human HL60 cells after 48 hrs by MTT assay; format: functional, cell-based; settings: HL-60, 48 h; method in brief: as §1
# HL-60 [6] = test: Cytotoxicity against human HL60 cells after 72 hrs by MTT assay; format: functional, cell-based; settings: HL-60, 72 h; method in brief: as §1
# [7] = Cytotoxicity against human vinblastine-resistant KBV1 cells after 24 hrs by MTT assay; format: functional, cell-based; settings: KB-V1, 24 h; method in brief: as §1
# [8] = Cytotoxicity against human vinblastine-resistant KBV1 cells after 48 hrs by MTT assay; format: functional, cell-based; settings: KB-V1, 48 h; method in brief: as §1
# [9] = Cytotoxicity against human vinblastine-resistant KBV1 cells after 72 hrs by MTT assay; format: functional, cell-based; settings: KB-V1, 72 h; method in brief: as §1
# [10] = Cytotoxicity against human vinblastine-resistant KBV1 cells after 72 hrs by MTT assay in presence of 24 mM ABC transporter inhibitor verapamil hydrochloride; format: functional, cell-based; settings: KB-V1, 72 h, in the assay text read “24 uM” for “24 mM”
# Method in brief: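 MTT viability assay on P-gp-overexpressing KB-V1/Vbl cells with 24 µM verapamil hydrochloride added before the compound; 72 h exposure. Formazan read at 570/630 nm relative to untreated controls. IC50 from concentration-response curves, mean ± SD of four independent experiments.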
# HL-60 [11] = test: Induction of apoptosis in human HL60 cells assessed as DNA ladder formation at 5 uM after 24 hrs by agarose gel electrophoresis; format: functional, cell-based
# Method in brief: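 HL-60 cells incubated with 5 µM compound for 24 h, then examined for DNA ladder patterns.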
# HL-60 [12] = test: Induction of apoptosis in human HL60 cells assessed as increase of caspase 3 activity at 5 uM after 4 hrs by luminometric assay; format: functional, cell-based
# Method in brief: (§2)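 HL-60 and 518A2 cells treated with 5 µM compound and sampled at intervals from 1 to 24 h. Lysed in 50 mM Tris-HCl pH 7.4, 150 mM NaCl, 1% Triton X-100 with protease inhibitors for 15 min at 4 °C, spun at 800 g. Protein measured by Bradford. Caspase-3/7, -8 and -9 activities read with luminogenic peptide substrates; reported as relative luminescence.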
# HL-60 [13] = test: Induction of apoptosis in human HL60 cells assessed as increase of caspase 3 activity at 5 uM after 12 hrs by luminometric assay; format: functional, cell-based; method in brief: as §2
# HL-60 [14] = test: Induction of apoptosis in human HL60 cells assessed as increase of caspase 8 activity at 5 uM after 4 to 24 hrs by luminometric assay; format: functional, cell-based; method in brief: as §2
# HL-60 [15] = test: Induction of apoptosis in human HL60 cells assessed as increase of caspase 9 activity at 5 uM after 12 hrs by luminometric assay; format: functional, cell-based
# Method in brief: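 HL-60 leukaemia cells were treated with test compound and sampled at intervals from 1 to 24 h. Protein was measured by Bradford. Caspase-9 (Caspase-Glo 8 for line 1) was read from a luminogenic peptide substrate as relative luminescence.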
# 518A2 [16] = test: Induction of apoptosis in human 518A2 cells assessed as increase of caspase 8 activity at 5 uM measured up to 12 hrs by luminometric assay; format: functional, cell-based; method in brief: as §2
# 518A2 [17] = test: Induction of apoptosis in human 518A2 cells assessed as increase of caspase 3 activity at 5 uM measured up to 12 hrs by luminometric assay; format: functional, cell-based; method in brief: as §2
# 518A2 [18] = test: Induction of apoptosis in human 518A2 cells assessed as increase of caspase 9 activity at 5 uM after 8 to 12 hrs by luminometric assay; format: functional, cell-based; method in brief: as §2
# 518A2 [19] = test: Induction of apoptosis in human 518A2 cells assessed as increase of ratio of Bax to Bcl-2 mRNA expression at 5 uM after 6 to 18 hrs by RT-PCR analysis; format: functional, cell-based
# Method in brief: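 518A2 cells exposed to 5 µM compound for 6 h or 18 h. bax and bcl-2 mRNA quantified by real-time PCR, normalised to GAPDH, and expressed as the bax/bcl-2 ratio.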
# HL-60 [20] = test: Induction of apoptosis in human HL60 cells assessed as increase of Bcl-2 mRNA expression at 5 uM up to 24 hrs by […] analysis; format: functional, cell-based
# HL-60 [21] = test: Induction of apoptosis in human HL60 cells assessed as increase of Bax mRNA expression at 5 uM up to 24 hrs by […] analysis; format: functional, cell-based
# 518A2 [22] = test: Induction of apoptosis in human 518A2 cells assessed as increase of Bcl-2 mRNA expression at 5 uM up to 24 hrs by […] analysis; format: functional, cell-based
# 518A2 [23] = test: Induction of apoptosis in human 518A2 cells assessed as appearance of intact mitochondria in cytosol at 5 uM after 6 hrs using JC1 dye relative to control; format: functional
# Method in brief: (§3)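 Mitochondrial membrane potential measured with JC-1. Cells exposed to 5 µM compound for 6 or 18 h, pelleted at 400 g, stained with 0.2× JC-1 at 37 °C for 15 min (HL-60) or 35 min (518A2), washed and resuspended in PBS. Red fluorescence (ex 585/em 590 nm) and green (ex 510/em 527 nm) read; red/green ratio relative to untreated controls (100%). Mean ± SD, four independent experiments.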
# 518A2 [24] = test: Induction of apoptosis in human 518A2 cells assessed as appearance of intact mitochondria in cytosol at 5 uM after 18 hrs using JC1 dye relative to control; format: functional; method in brief: as §3
# HL-60 [25] = test: Induction of apoptosis in human HL60 cells assessed as appearance of intact mitochondria in cytosol at 5 uM after 6 hrs using JC1 dye relative to control; format: functional; method in brief: as §3
# HL-60 [26] = test: Induction of apoptosis in human HL60 cells assessed as appearance of intact mitochondria in cytosol at 5 uM after 18 hrs using JC1 dye relative to control; format: functional; method in brief: as §3
# [27] = Cytotoxicity against human 518A2 cells assessed as increase in ROS production at 5 uM after 24 hrs by NBT reduction assay relative to control; format: functional
# Method in brief: (§4)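 NBT assay. HL-60 cells (0.5×10⁶/mL) or trypsinised 518A2 cells (5×10⁴/mL) pre-incubated 24 h at 37 °C, then given compound at a final 5 µM for 24 or 72 h. Medium removed; cells incubated with 0.1% NBT for 1 h (HL-60) or 4 h (518A2). Diformazan dissolved in 2 M KOH/DMSO; A630 read against 405 nm. Given as % of untreated controls; double quadruplicates.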
# [28] = Cytotoxicity against human 518A2 cells assessed as increase in ROS production at 5 uM after 72 hrs by NBT reduction assay relative to control; format: functional; method in brief: as §4
# HL-60 [29] = test: Cytotoxicity against human HL60 cells assessed as increase in ROS production at 5 uM after 24 hrs by NBT reduction assay relative to control; format: functional; method in brief: as §4
# HL-60 [30] = test: Cytotoxicity against human HL60 cells assessed as increase in ROS production at 5 uM after 72 hrs by NBT reduction assay relative to control; format: functional; method in brief: as §4
compound,measurement,setting,value
COc1cccc2c1C(=O)c1c(O)c3c(c(O)c1C2=O)C[C@@](O)(C(=O)CO)C[C@@H]3O[C@H]1C[C@H](N)[C@H](O)[C@H](C)O1.Cl [DOXORUBICIN HYDROCHLORIDE],IC50,[1],340 nM
same,IC50,[2],170 nM
same,IC50,[3],120 nM
same,IC50,HL-60 [4],220 nM
same,IC50,HL-60 [5],100 nM
same,IC50,HL-60 [6],80 nM
same,IC50,[7],59900 nM
same,IC50,[8],35600 nM
same,IC50,[9],18300 nM
same,IC50,[10],1020 nM
same,Activity,HL-60 [11],Active
same,Activity,HL-60 [12],Active
same,Activity,HL-60 [13],Active
same,Activity,HL-60 [14],Active
same,Activity,HL-60 [15],Active
same,Activity,518A2 [16],inactive
same,Activity,518A2 [17],inactive
same,Activity,518A2 [18],Active
same,Activity,518A2 [19],Active
same,Activity,HL-60 [20],Active
same,Activity,HL-60 [21],inactive
same,Activity,518A2 [22],inactive
same,Activity,518A2 [23],98%
same,Activity,518A2 [24],74%
same,Activity,HL-60 [25],83%
same,Activity,HL-60 [26],28%
same,Activity,[27],2.5%
same,Activity,[28],15.4%
same,Activity,HL-60 [29],2.8%
same,Activity,HL-60 [30],5.6%
